Reference: the EternaBench riboswitch data

Test system: MS2 coat protein
Assay: apparent Kd, MS2 coat protein; higher = weaker binding; RNA-MaP array; FMN 200 µM where present
Summary of the method: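 Binding was read on Illumina sequencing-chip clusters where stalled E. coli RNA polymerase had transcribed each design. A titration of SNAP-549-labelled MS2 coat protein began at 0.7 or 1.5 nM and doubled to 3 µM, once without ligand and once with constant ligand, in 100 mM Tris-HCl pH 7.5, 80 mM KCl, 4 mM MgCl2, BSA, DTT, yeast tRNA and Tween-20. The apparent Kd is the median of filtered per-cluster binding-curve fits, based on green signal normalised to red-channel RNA signal and control-cluster median Fmax.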

[1] = designed as: ON switch for flavin mononucleotide, no ligand
[2] = ligand present: flavin mononucleotide, designed as: ON switch for flavin mononucleotide
[3] = designed as: OFF switch for flavin mononucleotide, no ligand
[4] = ligand present: flavin mononucleotide, designed as: OFF switch for flavin mononucleotide

Sequence | apparent Kd [1] [nM] | apparent Kd [2] [nM] | apparent Kd [3] [nM] | apparent Kd [4] [nM]
AAUUAAUUAAUACAUGAGGAUCACCCAUGUAAUUAUUAGAUCAAGGAUAUCAGCUCGUUUAGAGCUGAGAAGGUGAUCACAUGU | 373 | 109 | – | –
AAUUAAUUAAUUAAUUGCUGACAUACAUGAGGAUCACCCAUGUAGGAUAUCGUCAGGAAUACUGACGAGAAGGACAUAGUCAGC | – | – | 14.9 | 16.3
AAUUAGGUCACAGGAUAUACAACAACCAAUGCUGUAGAAGGGUGUCACAUACUUAGCUGACAUGAGGAUCACCCAUGUAUCCAC | 172 | 68.2 | – | –
AAUUAUUAUUGAGGAUAUCGUAUUGAAACAAUACGAGAAGGCGGAAUAAACAUGAGGAUCACCCAUGUGAGCCUGAUGCUUAUG | – | – | 25 | 36.1
AAUUAUUGAUGAGGAUAUUGUGGUGAAACACGACGAGAAGGCAUAUGUCACAUGAGGAUCACCCAUGUGAGCCUUGUGGAUAUA | – | – | 52 | 112
AAUUAUUUACAGAAGGAGUAAGAUUUUGUAUUACUAGGAUAUGUUAACAUGAGGAUCACCCAUGUGUUUGUUGGUUUUUUAUGU | – | – | 16.1 | 14.8
AAUUGACACGUAGGAUAUCGAUCUAAUUUAAUUCGAGAAGGACGCACAUGAGGAUCACCCAUGUUUAAUGGAUUAGACAUGUUG | – | – | 162 | 328
AAUUUACAUGAGGAUCACCCAUGUCAGGAUAUGGUUUUAUUUUUUUCUUUUCUUGAUUCCAGAAGGGACAGUUA | – | – | 114 | 63.9
ACAAAUGGAGGAUAUACAUGAGGAUCACCCAUGUAUAUCCUACAUAUGUGAUAAUAAUGUAGAAGGCCAUUUGA | – | – | 11.6 | 11.4
ACAAGAUCAGGAUAUACAUGAGGAUCACCCAUGUAUAUCAAAAAAGGGCCUUCUACAUGUAGAAGGGAUCUUGU | – | – | 13.1 | 12.1
ACAAGAUCAGGAUAUACAUGAGGAUCACCCAUGUGUAUCAAAAGGGAACUUUCUUAAUGUAGAAGGGAUCUUGU | – | – | 14.7 | 22.3
ACACAUGAGGAUCACCCAUGUAGCUGGCGUCUGCACCAGCCACAGGAUAUACGGCAACACAAGCCGUAGAAGGGUGAUAAACAC | 67.5 | 21.6 | – | –
ACACUGUGAGGAUAUACAUGAGGAUCACCCAUGUUAAGGAAGUCGUGGUUAAUUUAAGGUAGAAGGCGCUUAUU | – | – | 41.3 | 42.8
ACAGAUCCUGACAUGAGGAUCACCCAUGUUAGAUUGUUAUGUCAGGAUAUUAUCUGGCAACCAGAUGAGAAGGGACGAUCUGUG | 240 | 15.5 | – | –
ACAGCACGAGGAUAUACAUGAGGAUCACCCAUGUCUGAGGGAAGGCGAACGCCCUUGUGUAGAAGGCGUUGAUC | – | – | 91.4 | 112
ACAGGUGCAGGAUAUACAAUCGUGCUUCGGCACGUAAGAUCACAUGAGGAUCACCCAUGUAGAAGGGCACCUGU | – | – | 44.9 | 447
ACAGUAUAUGUAGGAUAUCAUUGGUUAGGUAGGUGAGAAGGGCAUAGUACAUGAGGAUCACCCAUGUGUUGGUCCUCGCAGAAA | – | – | 376 | 252
ACAUAAAUUCGAGGAUAUCGGUGAAAUAAUCUACGAGAAGGCGAUAAUGGUUAUAGACUUAUAGACAUGAGGAUCACCCAUGUA | 26.2 | 25.6 | – | –
ACAUAAAUUCGAGGAUAUCGGUGAUUUAAUUUACGAGAAGGCGAUAAAAGUUAUAAACUUAUAGACAUGAGGAUCACCCAUGUA | 34.9 | 33.1 | – | –
ACAUACGAUAGUAUGCCUGAGGGCAGAAGGCACAUGAGGAUCACCCAUGUAACGAUCUCUUCAAGUGAGGAUAUGUGCUCAUUG | – | – | 49.8 | 52.2
ACAUGAGGAUCACCCAUGUACAUGGGUUUAAUUGUGUGUUACUAGGAUAUGUAUUUGAAUUUACAACAGAAGGAGUAUUACUGU | – | – | 621 | 179
ACAUGAGGAUCACCCAUGUAGAGUGAAGAAGGUAGAUACUUGUGACUCUCCCAUGUACAUAGGACUGAGGAUAUUCUAAUAAUU | 24.2 | 20.9 | – | –
ACAUGAGGAUCACCCAUGUAGAGUGGAGAAGGUAGAUACUUGUGACUCUCCCAUGUACAUAGGACUGAGGAUAUUCUAAUAAUU | 65.7 | 47.5 | – | –
ACAUGAGGAUCACCCAUGUAUUACAUGGUUAAGUUUAUUAACAGAAGGCGAAAUUACCACUUUUUCGAGGAUAUGUAUUCUAUU | – | – | 35.7 | 60.8
ACAUGAGGAUCACCCAUGUGAUGAUCUUCCAUGUCAUAUUUCAGAAGGCACGCAUCUUUAAUGAGUGAGGAUAUGGAAUAUGCG | – | – | 674 | 410
ACAUGAGGAUCACCCAUGUUAAACGAGGAUAUUUGACUGCACAUGAGGUUCGCCCAUGUCCUGCCGAAGAAGGUGUGAAUAAUU | 17.6 | 13.5 | – | –
ACAUGAGGAUCACCCAUGUUAUCAGGGACUUCAAUUAUUUCUAGAAGGCUGUUUUCUUGUAAGUCAGAGGAUAUAGAAUUAAAU | – | – | 14 | 15.1
ACAUGAGGAUCACCCAUGUUAUCCGGGACUUCAAUUGUUUCUAGAAGGCUGUCUGCUUGUUAGUCAGAGGAUAUAGAAUCAAAU | – | – | 11.4 | 11
